Target: T1, Calpain-2 catalytic subunit (Homo sapiens, UniProt P17655)
T1 sequence (P17655 whole entry): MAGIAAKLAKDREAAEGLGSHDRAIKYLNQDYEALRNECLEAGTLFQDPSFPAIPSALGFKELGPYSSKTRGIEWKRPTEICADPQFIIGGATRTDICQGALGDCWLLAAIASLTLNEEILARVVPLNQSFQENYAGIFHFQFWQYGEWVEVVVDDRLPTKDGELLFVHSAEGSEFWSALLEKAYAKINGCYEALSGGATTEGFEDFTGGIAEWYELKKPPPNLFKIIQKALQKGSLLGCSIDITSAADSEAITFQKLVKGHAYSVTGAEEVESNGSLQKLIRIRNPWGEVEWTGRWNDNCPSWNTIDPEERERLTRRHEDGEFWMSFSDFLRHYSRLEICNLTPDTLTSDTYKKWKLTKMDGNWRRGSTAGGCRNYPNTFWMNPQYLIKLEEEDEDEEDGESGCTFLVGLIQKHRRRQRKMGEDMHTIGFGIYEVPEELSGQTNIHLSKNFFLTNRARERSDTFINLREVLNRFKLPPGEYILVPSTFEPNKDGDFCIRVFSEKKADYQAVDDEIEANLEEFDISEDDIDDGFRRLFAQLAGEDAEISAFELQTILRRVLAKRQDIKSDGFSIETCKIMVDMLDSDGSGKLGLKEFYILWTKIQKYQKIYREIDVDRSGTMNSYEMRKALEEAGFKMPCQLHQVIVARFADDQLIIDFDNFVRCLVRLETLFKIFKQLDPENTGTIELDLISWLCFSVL
Test: Compound was evaluated for the inhibition of Cysteine protease Calpain 2
Outline: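 Calpain assay in 25 mM Tris, pH 8.0, with 10 mM CaCl₂ and 5% DMSO. Suc-Leu-AMC hydrolysis was read as initial velocity (t = 30-60 s) after a 30 s delay, at room temperature. Five or more inhibitor concentrations (not above 2 × K_obs) were used at two fixed substrate levels. Ki came from Dixon plots (1/v vs I) averaged over triplicates.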

| Ki [nM] | Structure (SMILES) |
| --- | --- |
| 280 | CCC(NC(=O)C(CC(C)C)NC(=O)OCc1ccccc1)C(=O)C(=O)NCC(O)c1cccc(Oc2cccc(C(F)(F)F)c2)c1 (configuration not stated) [[1-(1-{2-Hydroxy-2-[3-(3-trifluoromethyl-phenoxy)-phenyl]-ethylaminooxalyl}-propylcarbamoyl)-3-methyl-butyl]-carbamic acid benzyl ester] |
| 60 | CCC(NC(=O)C(CC(C)C)NC(=O)OCc1ccccc1)C(=O)C(=O)NCCc1ccc(O)cc1 (configuration not stated) [(1-{1-[2-(4-Hydroxy-phenyl)-ethylaminooxalyl]-propylcarbamoyl}-3-methyl-butyl)-carbamic acid benzyl ester] |
